PubChem BioAssay AID2341 (Sanford-Burnham Center for Chemical Genomics, 2010)
Calls of active or inactive are those of the source.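 The calls were made as follows: active = half-maximal potency under 10 µM when retested across doses; inactive = the rest.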

Biological target: Cannabinoid receptor 1 (Homo sapiens) (UniProt P21554)
Experiment: human CB1 agonism via arrestin-GFP redistribution – imaging, U2OS cells, beta-arrestin-GFP, powder samples, SAR follow-up (AID 2341)
Conditions: U2OS CB1 beta-arrestin-GFP translocation imaging
Outline: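 System: U2OS cells with human CB1 and β-arrestin-GFP / Buffer or medium: serum-free MEM during compound exposure / Dosing: Ten-point series, 62 nM to 32 µM, 0.31% DMSO / Timing: compound exposure 60 min at 37 °C / Replicates: duplicate wells per dose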

Chain of Cannabinoid receptor 1 (Homo sapiens) (P21554 whole entry, looked up): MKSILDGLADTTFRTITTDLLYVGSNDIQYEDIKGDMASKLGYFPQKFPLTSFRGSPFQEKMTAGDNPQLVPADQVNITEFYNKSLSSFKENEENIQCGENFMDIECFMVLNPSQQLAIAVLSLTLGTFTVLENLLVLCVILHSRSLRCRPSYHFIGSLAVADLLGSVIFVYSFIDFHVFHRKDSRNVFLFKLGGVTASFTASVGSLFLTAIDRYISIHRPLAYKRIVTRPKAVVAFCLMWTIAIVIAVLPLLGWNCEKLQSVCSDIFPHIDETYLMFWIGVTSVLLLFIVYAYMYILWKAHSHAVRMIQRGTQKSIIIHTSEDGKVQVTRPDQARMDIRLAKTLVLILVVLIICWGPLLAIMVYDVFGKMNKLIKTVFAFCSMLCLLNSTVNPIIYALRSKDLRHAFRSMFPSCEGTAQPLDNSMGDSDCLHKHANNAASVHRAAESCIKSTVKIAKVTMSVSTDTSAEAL

Row | SMILES | EC50
1 | C/C(C=NNC(=O)c1nnn(-c2nonc2N)c1CN1CCC(C)CC1)=C/c1ccccc1 | > 32 µM (inactive)
2 | CN(C)S(=O)(=O)c1ccc(N2CCCC2)c(C(=O)N2CCN(c3ccc([N+](=O)[O-])cc3)CC2)c1 | > 32 µM (inactive)
3 | COc1cc2c(cc1NC(=O)C(C)Sc1ccc(NC(C)=O)cc1)oc1ccccc12 (stereo unspecified) | > 32 µM (inactive)
4 | CC(C)Oc1ccc(S(=O)(=O)N2CCOCC2)cc1NC(=O)c1ccc(N2CCCC2=O)cc1 | > 32 µM (inactive)
5 | CC(C)=CC(=O)Nc1ccc(OCc2ccccc2)cc1 | > 32 µM (inactive)
6 | COc1ccc2cc(C)c3nnc(SCC(=O)Nc4nc(-c5ccc(F)cc5)cs4)n3c2c1 | > 32 µM (inactive)
7 | C=CCN(CC=C)S(=O)(=O)c1ccc(NC(=S)NC(=O)c2ccc(-c3ccccc3)cc2)cc1 | > 32 µM (inactive)
8 | COc1ccc(S(=O)(=O)N2CCOCC2)cc1NC(=O)c1cc2c(s1)CCCC2 | > 32 µM (inactive)
9 | COc1ccc2c(c1)cc(C)c1nnc(SCC(=O)N(C)c3nc(-c4ccccc4)cs3)n12 | > 32 µM (inactive)
10 | Cc1occc1C(=O)Nc1ccc(OCc2ccccc2)cc1 | > 32 µM (inactive)
11 | COc1ccc(-c2csc(NC(=O)CSc3nnc4c(C)cc5ccccc5n34)n2)cc1 | > 32 µM (inactive)
12 | CC(Sc1nc2cc(Cl)ccc2s1)C(=O)Nc1cccc(S(=O)(=O)N2CCOCC2)c1 (stereo unspecified) | > 32 µM (inactive)
13 | CCCN(CCC)Cc1c(C(=O)NN=C/C(C)=C\c2ccccc2)nnn1-c1nonc1N | > 32 µM (inactive)
14 | O=C(CSc1nc2ccccc2s1)N1c2ccccc2Sc2ccc(C(F)(F)F)cc21 | > 32 µM (inactive)
15 | CCCN(CCC)Cc1c(C(=O)NN=Cc2c[nH]c3ccccc23)nnn1-c1nonc1N | > 32 µM (inactive)
16 | CC(C)NS(=O)(=O)c1ccc(NC(=S)NC(=O)c2ccc(-c3ccccc3)cc2)cc1 | > 32 µM (inactive)
17 | COc1cc2c(cc1NC(=O)CSc1ccccc1)oc1ccccc12 | > 32 µM (inactive)
18 | COc1ccccc1/C=C/C(=O)NC(=S)Nc1ccc(S(=O)(=O)N(C)c2ccccc2)cc1 | > 32 µM (inactive)
19 | O=C(CSc1nc2ccccc2s1)N1c2ccccc2Sc2ccc(Cl)cc21 | > 32 µM (inactive)
20 | CCCN(CCC)Cc1c(C(=O)NN=C/C(C)=C\c2ccco2)nnn1-c1nonc1N | > 32 µM (inactive)
21 | Cc1cccc(N2CCN(C(=O)c3cc(S(=O)(=O)N(C)C)ccc3N3CCCC3)CC2)c1C | > 32 µM (inactive)
